One molecule from ChEMBL document CHEMBL4229376, “Optimization of the pharmacokinetic properties of potent anti-trypanosomal triazine derivatives” (Eur J Med Chem, 2018) can be followed below.

Data set [1] is described as follows: Tmax in Swiss mouse at 25 mg/kg, po administered as single dose after 24 hrs by UPLC/MS/ESI analysis. The format is ADME, organism-based. Particulars: in vivo. The essentials:
(§1)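 Mice were given the compound orally as a single dose of either 25 or 50 mg/kg, one group per dose. Plasma concentrations were followed over time up to 24 h, and the pharmacokinetic parameters were derived from the concentration-time profile.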

In data set [2] the test system is Trypanosoma brucei brucei. The experiment in a line: Antitrypanosomal activity against Trypanosoma brucei brucei Squib 427 infected in Swiss mouse assessed as mouse survival at 25 mg/kg, po bid for 5 days and measured on day 14 post infection. The data set is classed as functional, organism-based. Summed up: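 Acute T. b. brucei mouse infection model. Dosing was PO or IP at 10–50 mg/kg, once (SID) or twice (BID) daily for 5 days after infection, with 3 mice per group. […] Read-outs were mean survival time and survivors on day 14 post infection.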

The nature of data set [3]: Drug metabolism in mouse liver microsomes assessed as UGT mediated compound […] by measuring parent compound remaining at 5 uM after 60 mins in presence of UDPGA by UPLC/MS/ESI analysis. The format is ADME. Particulars: 1 h. Summed up:
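Metabolic stability was run with mouse liver microsomal fraction (S9) and read as percent parent compound remaining over incubation time. Diclofenac served as the reference compound.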
A general note: Liver microsomes are a subcellular fraction often used to study metabolism.

Data set [4] is described as follows: Clearance in Swiss mouse at 25 mg/kg, po administered as single dose after 24 hrs by UPLC/MS/ESI analysis. The data set is classed as ADME, organism-based. Conditions: in vivo. Summed up:
(§2)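 Mice in groups received one oral dose of 25 or 50 mg/kg. Plasma concentrations were followed over time up to 24 h, and PK parameters including T1/2 were derived from the concentration–time profile.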

The nature of data set [5]: AUC (0 to >4 hrs) in Swiss mouse at 25 mg/kg, po administered as single dose by UPLC/MS/ESI analysis. Conditions: in vivo. The data set is classed as ADME, organism-based. The essentials:
as §2

A short description of data set [6]: Drug uptake in Swiss mouse blood at 50 mg/kg, po administered as single dose after 4 hrs by UPLC/MS/ESI analysis. The data set is classed as ADME, organism-based. Particulars: whole blood, read-out: Drug uptake. Summed up: as §1
Data set [7] can be described thus: Drug metabolism in human liver microsomes assessed as CYP450 mediated compound […] by measuring parent compound remaining at 5 uM after 60 mins in presence of NADPH by UPLC/MS/ESI analysis. The data set is classed as ADME. Particulars: read-out: Stability.
Data set [8] deals with Trypanosoma brucei brucei. The experiment in a line: Antitrypanosomal activity against Trypanosoma brucei brucei Squib 427 infected in Swiss mouse assessed as mean survival days at 25 mg/kg, po bid for 5 days. The data set is classed as functional. Summed up: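 Acute mouse infection model with T. b. brucei. Dosing ran for 5 days after infection, orally or intraperitoneally, once or twice daily. Groups were 3 mice each, with vehicle-treated infected controls. The read-out was mean survival time in days, plus the number of survivors on day 14 post-infection.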

The nature of data set [9]: Drug uptake in Swiss mouse blood at 25 mg/kg, po administered as single dose after 24 hrs by UPLC/MS/ESI analysis. The data set is classed as ADME, organism-based. Conditions: whole blood, read-out: Drug uptake. The essentials:
as §1

The nature of data set [10]: Protein binding in mouse plasma assessed as drug recovery at 2 uM after 6 hrs by equilibrium dialysis and LC-MS analysis. The format is ADME, cell-free. Conditions: read-out: Drug recovery. Background: Equilibrium dialysis compares concentrations on both sides of a semipermeable membrane.
A short description of data set [11]: Drug level in Swiss mouse blood infected with Trypanosoma brucei brucei Squib 427 at 50 mg/kg, po bid for 5 days measured after 0.5 hrs after last dose by UPLC/MS/ESI analysis. Particulars: whole blood, read-out: Drug uptake. The format is ADME, organism-based.
Data set [12] can be described thus: Protein binding in 10% FBS in Trypanosoma brucei culture medium assessed as drug recovery at 10 uM after 6 hrs by equilibrium dialysis and LC-MS analysis. The data set is classed as ADME, cell-free, Bos taurus, Serum. Particulars: cattle, read-out: Drug recovery.
Data set [13] is described as follows: Cytotoxicity against human MRC5 SV2 cells after 72 hrs by resazurin dye-based fluorimetric analysis. The format is cell-based. Particulars: MRC-5 SV2, 72 h.
A short description of data set [14]: Drug metabolism in human plasma assessed as parent compound remaining after 15 mins by UPLC/MS/ESI analysis. The format is ADME, cell-free. Particulars: read-out: Stability.

SMILES strings stand for the structures. pIC50: −log10 of the molar value. The source made the active and inactive calls. The calls are words filed in the database; no cut-off is given here.

Regarding `Nc1nc(Nc2ccc(F)cc2)nc(Oc2ccc(F)cc2)n1`, the Tmax in [1] came out at 2.3 h. In addition, in [2], the result was inactive. The Stability in data set [3] was determined as 101%. Also, in data set [4], the CL/F is 70.1 mL/min. Besides, the area under the curve (AUC) at 4 h in [5] amounted to 13800 ng·h/mL. Besides, the concentration at 4 h in data set [6] is 2030 ng/mL. Further, the remaining at 1 h, 5 µM in data set [7] worked out at 65%. Further, the MST in data set [8] stood at 6 days. Moreover, the concentration at 24 h in data set [9] stood at 50 ng/mL. The recovery at 6 h, 2 µM in [10] amounted to 90.2%. For the same molecule, the concentration at 0.5 h in [11] came to 2870 ng/mL. The recovery at 6 h, 10 µM in data set [12] amounted to 71.1%. For the same molecule, in data set [13], the pIC50 was < 4.19. Moreover, the remaining at 0.25 h in [14] worked out at 80%.

For orientation: Tmax means the time at which the peak concentration occurs. By CL/F is commonly meant clearance divided by bioavailability, as obtained after extravascular dosing. By AUC is commonly meant the area under the concentration-time curve, a measure of exposure. The pIC50 is −log10 of the IC50, conventionally taken in molar units. Low values mean a high IC50, high ones a low IC50.
